Laboratory results published in ChEMBL document CHEMBL3259739, “Synthesis and structure-activity relationship of trisubstituted thiazoles as Cdc7 kinase inhibitors” (Eur J Med Chem, 2014).

Key:
[1] = target: Serine/threonine-protein kinase pim-1 (Homo sapiens, UniProt P11309); experiment: Inhibition of PIM1 (unknown origin) at 1 uM relative to control; conditions: values are per cent of control
Outline: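 The supplementary panel puts Pim1 in the KinomeSCAN competitive binding format; compounds at 1 µM in duplicate; percent […] control.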

[2] = target: T1, Protein kinase C epsilon type (Homo sapiens) (UniProt Q02156); experiment: Inhibition of PRKCE (unknown origin) at 1 uM relative to control; conditions: values are per cent of control
T1 sequence (whole entry): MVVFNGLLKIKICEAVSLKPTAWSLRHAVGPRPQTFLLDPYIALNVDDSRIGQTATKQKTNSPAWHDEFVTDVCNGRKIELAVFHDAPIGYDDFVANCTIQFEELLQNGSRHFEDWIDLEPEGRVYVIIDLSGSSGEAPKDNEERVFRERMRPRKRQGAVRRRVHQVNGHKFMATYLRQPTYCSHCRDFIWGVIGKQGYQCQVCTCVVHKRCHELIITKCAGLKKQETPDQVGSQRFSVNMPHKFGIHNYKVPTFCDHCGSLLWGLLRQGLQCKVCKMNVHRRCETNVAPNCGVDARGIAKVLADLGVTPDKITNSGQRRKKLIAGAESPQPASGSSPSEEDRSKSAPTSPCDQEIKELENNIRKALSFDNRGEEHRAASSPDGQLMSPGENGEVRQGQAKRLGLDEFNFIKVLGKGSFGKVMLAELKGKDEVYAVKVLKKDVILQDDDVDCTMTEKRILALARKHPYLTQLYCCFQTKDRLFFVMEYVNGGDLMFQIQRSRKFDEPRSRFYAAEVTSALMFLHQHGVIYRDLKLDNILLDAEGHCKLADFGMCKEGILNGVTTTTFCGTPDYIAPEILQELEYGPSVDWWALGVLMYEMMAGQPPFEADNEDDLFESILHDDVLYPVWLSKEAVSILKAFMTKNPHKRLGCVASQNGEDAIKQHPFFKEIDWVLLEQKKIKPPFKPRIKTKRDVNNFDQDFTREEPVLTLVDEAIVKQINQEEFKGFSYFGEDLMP
Outline: (§1)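 KinomeSCAN competitive binding panel of 100 kinases; compounds tested at 1 µM in duplicate; read-out is percent […] control.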

[3] = target: Serine/threonine-protein kinase 33 (Homo sapiens) (UniProt Q9BYT3); experiment: Inhibition of STK33 (unknown origin) at 1 uM relative to control; conditions: values are per cent of control; outline: as §1
Serine/threonine-protein kinase 33 (Homo sapiens), sequence (Q9BYT3 whole entry, looked up): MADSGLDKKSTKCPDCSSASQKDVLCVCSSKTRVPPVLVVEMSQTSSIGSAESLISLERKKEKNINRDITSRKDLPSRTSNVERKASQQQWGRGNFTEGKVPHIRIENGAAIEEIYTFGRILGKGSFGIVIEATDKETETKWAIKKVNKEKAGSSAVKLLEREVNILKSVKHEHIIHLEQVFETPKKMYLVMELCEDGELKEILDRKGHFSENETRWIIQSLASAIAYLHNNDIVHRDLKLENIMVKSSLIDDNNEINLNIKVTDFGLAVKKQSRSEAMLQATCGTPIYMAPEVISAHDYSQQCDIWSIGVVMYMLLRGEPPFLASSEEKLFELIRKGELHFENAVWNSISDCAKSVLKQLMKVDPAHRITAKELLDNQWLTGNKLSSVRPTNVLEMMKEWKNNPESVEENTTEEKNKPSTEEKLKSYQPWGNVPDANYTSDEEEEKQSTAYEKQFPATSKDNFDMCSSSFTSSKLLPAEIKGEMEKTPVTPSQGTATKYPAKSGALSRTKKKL

[4] = target: T2, Serine/threonine-protein kinase TBK1 (Homo sapiens) (UniProt Q9UHD2); experiment: Inhibition of TBK1 (unknown origin) at 1 uM relative to control; conditions: values are per cent of control; outline: as §1
T2 sequence (whole entry): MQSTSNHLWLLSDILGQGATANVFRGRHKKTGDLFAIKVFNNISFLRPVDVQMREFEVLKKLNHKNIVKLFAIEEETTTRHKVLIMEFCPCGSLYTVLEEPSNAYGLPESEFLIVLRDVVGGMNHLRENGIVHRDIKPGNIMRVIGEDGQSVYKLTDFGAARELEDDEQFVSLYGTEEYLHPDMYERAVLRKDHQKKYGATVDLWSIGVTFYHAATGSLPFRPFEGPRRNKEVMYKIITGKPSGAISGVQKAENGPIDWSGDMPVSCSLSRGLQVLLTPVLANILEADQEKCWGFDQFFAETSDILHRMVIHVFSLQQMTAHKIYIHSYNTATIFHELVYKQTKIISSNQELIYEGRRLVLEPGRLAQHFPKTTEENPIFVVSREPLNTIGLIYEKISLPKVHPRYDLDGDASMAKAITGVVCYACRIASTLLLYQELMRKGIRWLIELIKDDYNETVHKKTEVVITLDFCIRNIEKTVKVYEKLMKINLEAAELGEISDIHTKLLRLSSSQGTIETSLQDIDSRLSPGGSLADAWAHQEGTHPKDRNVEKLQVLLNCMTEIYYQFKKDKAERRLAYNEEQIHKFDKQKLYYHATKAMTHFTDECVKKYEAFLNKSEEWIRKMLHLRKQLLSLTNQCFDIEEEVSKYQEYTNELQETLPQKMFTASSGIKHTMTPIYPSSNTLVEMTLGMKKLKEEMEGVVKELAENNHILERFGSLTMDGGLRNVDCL

[5] = target: RAC-beta serine/threonine-protein kinase (Homo sapiens) (UniProt P31751); experiment: Inhibition of AKT2 (unknown origin) at 1 uM relative to control; values are per cent of control
RAC-beta serine/threonine-protein kinase (Homo sapiens), sequence (P31751 whole entry): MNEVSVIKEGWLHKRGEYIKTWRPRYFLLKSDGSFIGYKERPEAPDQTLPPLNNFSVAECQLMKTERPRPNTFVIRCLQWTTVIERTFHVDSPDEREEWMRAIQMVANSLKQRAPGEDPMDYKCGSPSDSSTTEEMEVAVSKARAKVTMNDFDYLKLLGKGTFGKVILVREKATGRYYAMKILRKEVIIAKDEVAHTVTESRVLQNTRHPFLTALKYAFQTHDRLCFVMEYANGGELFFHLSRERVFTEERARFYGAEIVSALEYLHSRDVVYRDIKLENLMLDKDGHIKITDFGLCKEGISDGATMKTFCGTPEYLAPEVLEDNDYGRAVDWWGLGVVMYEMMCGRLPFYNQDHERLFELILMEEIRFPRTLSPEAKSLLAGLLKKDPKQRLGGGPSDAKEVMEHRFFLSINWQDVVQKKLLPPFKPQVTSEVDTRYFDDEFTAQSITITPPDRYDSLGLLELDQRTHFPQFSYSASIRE

[6] = target: T3, Serine/threonine-protein kinase Chk1 (Homo sapiens) (UniProt O14757); experiment: Inhibition of CHEK1 (unknown origin) at 1 uM relative to control; values are per cent of control
T3 sequence (whole entry): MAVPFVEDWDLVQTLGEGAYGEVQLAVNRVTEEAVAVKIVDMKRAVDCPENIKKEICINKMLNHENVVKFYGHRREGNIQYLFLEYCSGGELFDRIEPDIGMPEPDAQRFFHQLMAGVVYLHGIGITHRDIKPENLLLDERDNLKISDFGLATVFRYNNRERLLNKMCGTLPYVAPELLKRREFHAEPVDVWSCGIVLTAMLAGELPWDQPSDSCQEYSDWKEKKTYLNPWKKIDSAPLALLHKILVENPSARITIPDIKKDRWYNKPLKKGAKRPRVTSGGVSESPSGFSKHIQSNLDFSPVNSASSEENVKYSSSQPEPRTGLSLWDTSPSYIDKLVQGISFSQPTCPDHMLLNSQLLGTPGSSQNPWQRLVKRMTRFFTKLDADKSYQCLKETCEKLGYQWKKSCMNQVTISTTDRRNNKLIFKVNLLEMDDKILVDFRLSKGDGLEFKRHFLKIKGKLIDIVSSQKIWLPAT

[7] = target: Ephrin type-A receptor 2 (Homo sapiens) (UniProt P29317); experiment: Inhibition of EPHA2 (unknown origin) at 1 uM relative to control; values are per cent of control
Ephrin type-A receptor 2 (Homo sapiens), sequence (P29317 whole entry): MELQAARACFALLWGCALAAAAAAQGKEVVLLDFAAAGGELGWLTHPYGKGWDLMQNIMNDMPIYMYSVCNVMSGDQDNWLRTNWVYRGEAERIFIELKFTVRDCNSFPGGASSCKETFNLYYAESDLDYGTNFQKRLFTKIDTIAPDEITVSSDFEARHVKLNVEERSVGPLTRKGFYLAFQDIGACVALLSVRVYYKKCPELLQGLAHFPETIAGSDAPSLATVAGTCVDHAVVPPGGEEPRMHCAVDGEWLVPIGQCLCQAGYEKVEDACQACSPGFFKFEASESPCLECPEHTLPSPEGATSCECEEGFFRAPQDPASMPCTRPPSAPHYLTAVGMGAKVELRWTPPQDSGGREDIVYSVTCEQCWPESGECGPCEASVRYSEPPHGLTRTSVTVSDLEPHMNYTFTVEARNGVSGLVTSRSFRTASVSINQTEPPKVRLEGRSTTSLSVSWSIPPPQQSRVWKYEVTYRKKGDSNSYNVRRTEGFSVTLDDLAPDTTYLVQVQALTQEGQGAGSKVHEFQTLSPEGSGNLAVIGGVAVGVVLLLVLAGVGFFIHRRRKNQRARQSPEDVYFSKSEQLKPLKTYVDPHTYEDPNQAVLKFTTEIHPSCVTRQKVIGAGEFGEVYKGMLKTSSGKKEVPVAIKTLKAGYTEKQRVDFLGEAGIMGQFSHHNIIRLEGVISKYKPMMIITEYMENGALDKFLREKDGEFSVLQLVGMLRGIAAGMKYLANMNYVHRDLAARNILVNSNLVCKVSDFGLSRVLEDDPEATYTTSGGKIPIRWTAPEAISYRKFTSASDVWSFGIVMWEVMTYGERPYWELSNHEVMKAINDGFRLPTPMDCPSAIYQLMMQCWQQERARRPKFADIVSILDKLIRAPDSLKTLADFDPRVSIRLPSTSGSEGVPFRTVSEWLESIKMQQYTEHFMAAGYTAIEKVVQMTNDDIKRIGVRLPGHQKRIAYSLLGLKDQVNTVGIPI

[8] = target: Fibroblast growth factor receptor 1 (Homo sapiens) (UniProt P11362); experiment: Inhibition of FGFR1 (unknown origin) at 1 uM relative to control; values are per cent of control
Fibroblast growth factor receptor 1 (Homo sapiens), sequence (P11362 22-822 limits assumed): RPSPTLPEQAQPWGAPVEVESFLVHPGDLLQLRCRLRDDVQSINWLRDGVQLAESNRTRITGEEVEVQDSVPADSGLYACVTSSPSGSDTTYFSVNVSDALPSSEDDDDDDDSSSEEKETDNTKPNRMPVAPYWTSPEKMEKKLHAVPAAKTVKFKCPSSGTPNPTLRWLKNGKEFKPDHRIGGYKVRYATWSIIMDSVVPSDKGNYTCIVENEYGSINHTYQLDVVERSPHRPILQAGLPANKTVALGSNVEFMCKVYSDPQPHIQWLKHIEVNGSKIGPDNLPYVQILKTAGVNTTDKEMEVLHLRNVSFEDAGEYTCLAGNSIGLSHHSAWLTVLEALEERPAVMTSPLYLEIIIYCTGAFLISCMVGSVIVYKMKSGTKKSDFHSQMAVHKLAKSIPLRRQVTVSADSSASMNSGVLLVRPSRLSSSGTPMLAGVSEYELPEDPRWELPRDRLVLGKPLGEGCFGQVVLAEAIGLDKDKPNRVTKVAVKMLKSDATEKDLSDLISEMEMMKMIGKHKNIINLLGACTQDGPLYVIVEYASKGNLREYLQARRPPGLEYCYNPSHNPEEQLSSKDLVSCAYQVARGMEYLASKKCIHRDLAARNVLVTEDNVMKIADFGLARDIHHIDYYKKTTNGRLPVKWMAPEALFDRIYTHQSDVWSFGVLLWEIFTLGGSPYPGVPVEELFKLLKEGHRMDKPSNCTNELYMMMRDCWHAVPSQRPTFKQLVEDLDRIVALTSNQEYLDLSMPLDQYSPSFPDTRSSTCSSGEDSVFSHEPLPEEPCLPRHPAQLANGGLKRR

[9] = target: MAP kinase-activated protein kinase 2 (Homo sapiens) (UniProt P49137); experiment: Inhibition of MAPKAPK2 (unknown origin) at 1 uM relative to control; values are per cent of control
MAP kinase-activated protein kinase 2 (Homo sapiens), sequence (P49137 whole entry, looked up): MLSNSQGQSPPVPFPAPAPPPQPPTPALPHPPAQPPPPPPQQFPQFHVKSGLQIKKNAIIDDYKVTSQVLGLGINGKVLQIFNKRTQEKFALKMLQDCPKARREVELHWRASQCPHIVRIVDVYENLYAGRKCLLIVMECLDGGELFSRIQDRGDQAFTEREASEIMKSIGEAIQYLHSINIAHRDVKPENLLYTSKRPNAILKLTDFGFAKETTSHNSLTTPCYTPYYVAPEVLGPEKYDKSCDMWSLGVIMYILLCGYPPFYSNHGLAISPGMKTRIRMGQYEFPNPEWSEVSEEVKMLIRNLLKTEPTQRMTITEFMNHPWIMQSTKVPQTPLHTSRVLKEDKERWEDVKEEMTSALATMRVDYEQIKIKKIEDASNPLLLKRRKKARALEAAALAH

Serine/threonine-protein kinase pim-1, sequence (P11309 whole entry, looked up): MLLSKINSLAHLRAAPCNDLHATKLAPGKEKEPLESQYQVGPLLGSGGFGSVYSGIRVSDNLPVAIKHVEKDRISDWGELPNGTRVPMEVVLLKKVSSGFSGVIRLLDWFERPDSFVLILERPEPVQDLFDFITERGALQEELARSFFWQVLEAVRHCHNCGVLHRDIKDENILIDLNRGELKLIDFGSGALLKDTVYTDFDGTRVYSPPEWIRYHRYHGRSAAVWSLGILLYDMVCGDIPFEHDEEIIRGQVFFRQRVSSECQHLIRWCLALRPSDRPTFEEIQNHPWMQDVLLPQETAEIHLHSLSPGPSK

Row | residual binding, % of control [1] [%] | residual binding, % of control [2] [%] | residual binding, % of control [3] [%] | residual binding, % of control [4] [%] | residual activity [5] [%] | residual activity [6] [%] | residual activity [7] [%] | residual activity [8] [%] | residual activity [9] [%] | Structure (SMILES)
1 | 75 | 100 | 100 | 100 | 96 | 100 | 78 | 89 | 94 | CCOC(=O)c1sc(-c2ccncc2)nc1O
2 | 99 | 100 | 100 | 100 | 100 | 78 | 80 | 100 | 100 | COc1ccc(-c2nc(-c3ccnc(N)n3)sc2C(N)=O)c(Cl)c1

Row | Structure (SMILES) | residual binding, % of control [1] [%] | residual binding, % of control [2] [%] | residual binding, % of control [3] [%] | residual binding, % of control [4] [%] | residual activity [5] [%] | residual activity [6] [%] | residual activity [7] [%] | residual activity [8] [%] | residual activity [9] [%]
3 | NC(=O)c1sc(-c2ccnc(N)n2)nc1-c1ccc(Cl)cc1Cl | 83 | 73 | 100 | 85 | 100 | 100 | 88 | 87 | 96
